Screening results deposited in PubChem by several laboratories.
Most compounds without a hit are left out; they make up all but 2.2% or so of the library.
RORa activator = activators of orphan receptor RORA, primary screen, cell-based, luminescence. activation, % at 10 µM. Nuclear receptor ROR-alpha (Homo sapiens), P35398. CHO-K1 Gal4-RORA LBD luciferase reporter; percent increase over mock-subtracted basal signal. 65,000 tested, 1.5% active. AID 560, 2006;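 active = activation above the mean of all tested compounds plus 3 SD, cut at about 49% in these data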
CD11b adhes enh = enhancers of CD11b/CD18 adhesion to fibrinogen, primary screen, K562 cells, luminescence | Integrin beta-2 (Homo sapiens) + Integrin alpha-M (Homo sapiens), P05107+P11215 | ATPlite luminescence | activation, % at 10 µM | 93,000 tested, 0.07% active | AID 1499, 2009;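 active = 10 µM primary screen giving 50% or more activity, confirmed by 40% or more on retest at that dose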
CD11b adhes inh = inhibitors of CD11b/CD18 adhesion to fibrinogen, primary screen, K562 cells, luminescence; ATPlite luminescence; Mn2+ added to activate the integrin; AID 1497, 2009; Integrin beta-2 (Homo sapiens) + Integrin alpha-M (Homo sapiens), P05107+P11215; 93,000 tested, 0.54% active; inhibition, % at 10 µM;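 active = primary inhibition of 50% or more at 10 µM, then 40% or more on retest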
MT1-MMP txn act = MT1-MMP promoter reporter activation – cell-based, luciferase luminescence, primary screen | HT1080 MT1-MMP promoter luciferase reporter, overnight; hits give high values | activation factor at 10 µM | 86,000 tested, 0.16% active | AID 750, 2007;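 active = activation factor of at least 2 for MT1-MMP transcription at 10 µM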
Calb biofilm kill = clotrimazole potentiators killing Candida biofilms, primary screen, with clotrimazole, Alamar Blue. inhibition, % at 6 µM. 85,000 tested, 0.14% active. C. albicans biofilm + clotrimazole;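 active = inhibition above 20%; inactive = inhibition below 20%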;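 also: preformed 24 hr biofilms exposed to compound for 48 hr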
SF-1 act = activators of human SF-1, primary screen, cell-based, CHO-K1, Gal4-SF-1 LBD, luciferase luminescence; CHO-K1 Gal4-SF-1 LBD luciferase reporter; % increase over DMSO SF-1-specific signal; Steroidogenic factor 1 (Homo sapiens), Q13285; 65,000 tested, 1.9% active; activation, % at 10 µM;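 active = activation above the mean activation of all tested compounds plus 3 SD, cut at about 50% in these data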
Target sequence (Q13285 whole entry, looked up, the tested form may be a part): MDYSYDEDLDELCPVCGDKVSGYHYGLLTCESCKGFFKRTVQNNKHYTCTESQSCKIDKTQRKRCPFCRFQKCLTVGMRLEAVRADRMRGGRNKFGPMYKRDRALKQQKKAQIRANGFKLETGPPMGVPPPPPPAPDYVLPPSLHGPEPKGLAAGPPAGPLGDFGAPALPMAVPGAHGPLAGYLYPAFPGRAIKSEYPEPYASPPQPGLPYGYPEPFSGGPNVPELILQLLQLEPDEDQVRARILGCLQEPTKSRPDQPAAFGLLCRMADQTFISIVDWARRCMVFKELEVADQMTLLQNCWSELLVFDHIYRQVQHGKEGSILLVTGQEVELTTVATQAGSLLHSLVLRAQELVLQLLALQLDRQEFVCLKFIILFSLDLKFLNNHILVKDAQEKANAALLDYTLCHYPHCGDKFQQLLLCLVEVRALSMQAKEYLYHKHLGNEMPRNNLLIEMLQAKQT
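System: CHO-K1 cells with Gal4–hSF-1 LBD chimera plus Gal4-driven luciferase; quantity: 4,000 CHO-K1 cells per well; compound: one dose, 10 µM compound, 1% DMSO; times: 20 h compound treatment, 37 °C; measured by: SteadyLite luciferase luminescence; read-out: percent activation versus DMSO; benchmarks: DMSO and mock-transfected background; replicates: one test per compound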
Hits are given with their value; i = inactive; nt = no result shown.

SMILES	RORa activator	CD11b adhes enh	CD11b adhes inh	MT1-MMP txn act	Calb biofilm kill	SF-1 act
COC(=O)[C@@H]1C[C@@H]2CC[C@@H](O)C[C@@H]2N1Cc1ccc(C)s1	nt	nt	nt	i	nt	nt
CCOC(=O)c1c(NC(=O)Cc2cccs2)sc2c1CCCC2	i	i	i	i	i	i
COc1ccc(C(=O)/C=C2/Sc3cc4c(cc3N2C)OCO4)cc1	nt	i	i	nt	nt	nt
CC(C)(C)NC(=O)CN(C(=O)CNC(=O)c1cccs1)c1ccc2c(c1)OCCO2	nt	i	i	nt	nt	nt
Cc1ccc(N2C(=O)c3ccc(N)cc3C2=O)cc1	55.3	i	i	i	i	i
CCn1nc([N+](=O)[O-])c(C(C#N)c2nc3cc(C(F)(F)F)ccc3s2)c(Cl)c1=O (stereo not given)	nt	i	94	nt	nt	nt
Cc1nn(C(C)C(=O)NNC(=S)Nc2ccc(F)cc2)c(C)c1[N+](=O)[O-] (stereo not given)	nt	i	i	nt	nt	nt
CCCCNC(=O)c1cc(-c2ccc(OC)c(OC)c2)on1	i	i	i	i	i	i
COc1ccc(NC(=O)c2sc(SCc3ccccc3)nc2N)cc1	nt	i	i	i	i	nt
CC1=C(C(=O)OCc2ccccc2)C(c2ccc(C3CCCCC3)cc2)NC(=O)N1CCCCCC(=O)O (stereo not given)	nt	nt	nt	i	nt	nt
CCOc1ccc(OCC)c(NC(=O)C2CCCN2S(=O)(=O)c2cccc3cccnc23)c1 (stereo not given)	i	i	i	i	i	57.7
Cc1cc(Br)ccc1NC(=S)Nc1cccc([N+](=O)[O-])c1	nt	i	99	nt	nt	nt
CCC1=C(OC(=O)N(CC)CC)N2C(=O)OC(=NCC3CC3)[C@]2(Cc2ccccc2)[C@H]2C1=CC[C@H]1C(=O)N(CC)C(=O)[C@H]12	nt	nt	nt	i	nt	nt
c1c2c(cc3sc(N4CCOCC4)nc13)OCCO2	i	i	i	i	nt	i
Cc1onc(-c2ccccc2Cl)c1C(=O)Nc1nnc(-c2cccc([N+](=O)[O-])c2)s1	nt	i	90	nt	i	nt
COCCn1c(C)cc(C(=O)COC(=O)c2cc3c(s2)CCC3)c1C	i	i	i	i	i	i
O=c1nc(C(F)(F)F)nc2ccccn12	i	i	i	i	nt	i
O=C(NCCN1CCOCC1)c1cc(-c2ccc(Br)cc2)on1	i	i	i	i	i	i
Cc1cc(OCC(=O)Nc2ccncc2)c(C)cc1Br	nt	i	98	i	i	nt
COc1ccccc1-c1cc(C(=O)NC(C)c2ccccc2)no1 (stereo not given)	i	i	i	i	i	i
COc1nc(-c2ccccc2)ccc1-c1noc(-c2ccco2)n1	i	i	i	i	i	55.0
O=C(Nc1ccc(N2CCCCC2)c(Cl)c1)c1cccnc1	i	i	i	i	i	75
Cc1ccc(N2C(=O)c3ccccc3C2=O)cc1C	nt	nt	nt	i	i	nt
CCOC(=O)Cc1nnc2c(Nc3ccccc3F)nc3nonc3n12	i	i	99	i	i	i
Clc1ccc(-n2ncc3c(NCc4ccccn4)ncnc32)cc1	i	nt	nt	i	i	74
SMILES	RORa activator	CD11b adhes enh	CD11b adhes inh	MT1-MMP txn act	Calb biofilm kill	SF-1 act
CCCCOC(=O)C(C)Oc1ccc(=O)n(-c2ccccc2)n1 (stereo not given)	57.3	i	i	i	i	i
Cc1ccc(N2C(=O)c3ccc(N)cc3C2=O)cc1C	106.9	nt	nt	i	i	64.1
COc1ccc(Cl)cc1NC(=S)NCCSc1ccc(C)cc1	nt	i	i	nt	nt	nt
C=CCNC(=O)c1cc(-c2ccc(Br)cc2)on1	61	i	i	i	i	i
O=C(CCc1ccccc1)Nc1c(F)cccc1F	nt	nt	nt	2.3	i	nt
NC(=O)c1ccsc1NC(=O)COC(=O)Cc1cccc2ccccc12	nt	i	84.4	i	i	nt
CCc1ccc(Nc2nnc(SC3CCOC3=O)s2)cc1 (stereo not given)	nt	i	i	nt	nt	nt
Cc1cc(-c2csc(NC(=O)c3ccc(C#N)cc3)n2)c(C)n1Cc1ccccc1	nt	i	i	nt	nt	nt
COc1ccccc1-c1noc(-c2ccccc2)n1	i	nt	nt	i	i	64.6
Cc1cccc(C)c1OCc1nnc2c3cnn(C)c3ncn12	i	i	i	i	i	i
CCCCOc1ccc(C(=O)Nc2cccc(C)n2)cc1	55.3	i	i	i	i	59.1
Cc1ccccc1-c1nnc(-c2ccccc2)o1	i	i	i	i	i	i
Cc1ccc(-n2ncc3c(=O)n(-c4ccc(C)c(C)c4)c(C)nc32)cc1	i	i	i	i	i	i
Cc1c(-c2nc(N)nc(Nc3ccccc3)n2)oc2ccccc12	89	i	i	2	i	162
COc1cc(NC(=O)c2cc3nc(C)cc(C)n3n2)c(OC)cc1Cl	86	i	i	i	i	58
NC(=O)c1c(NC(=O)Cc2cccs2)sc2c1CCC2	i	nt	nt	i	i	51
C=CCNc1ncnc2c1cnn2-c1ccc(Cl)cc1	i	i	i	i	i	50
Nc1c(C(=O)NCc2ccco2)nnn1-c1ccccc1	i	nt	nt	i	i	55
c1ccc(N2CCN(c3nc4cc5c(cc4s3)OCCO5)CC2)cc1	77	i	i	i	i	61
O=c1[nH]c2ccccc2c2nc3ccccn3c12	i	i	i	i	i	65
Cc1ccc(-c2cc(C(F)F)n3ncc(C(=O)Nc4c(C)nn(Cc5c(Cl)cccc5Cl)c4C)c3n2)cc1	nt	116	i	nt	nt	nt
O=C(Nc1cccc(Br)c1)c1ccn[nH]1	54.2	i	i	i	i	i
Cc1cccc(-n2nnc(C(=O)Nc3ccc(F)cc3)c2N)c1	82.5	i	i	i	i	99.7
Cc1ccc(SCc2nc(-c3ccccc3)no2)cc1	i	i	i	i	i	i
Cc1cccc(-c2noc(CCCOc3ccc(Cl)cc3Cl)n2)c1	nt	i	98.7	i	i	nt
SMILES	RORa activator	CD11b adhes enh	CD11b adhes inh	MT1-MMP txn act	Calb biofilm kill	SF-1 act
COc1cc(-c2nc(-c3cccc(C)c3)no2)cc(OC)c1OC	i	nt	nt	i	i	i
Cc1ccc(C2CC(c3ccco3)n3ncnc3N2)cc1 (stereo not given)	nt	i	i	i	nt	nt
Cc1nn(Cc2c(Cl)cccc2Cl)c(C)c1NC(=O)c1cnn2c(C(F)F)cc(-c3ccccc3)nc12	nt	116	i	nt	nt	nt
Cc1ccc(S(=O)(=O)N2CCCC(c3nc(-c4ccc(C)o4)no3)C2)cc1 (stereo not given)	nt	i	i	i	i	nt
COC(=O)[C@@H]1C[C@H]1[C@@H](NC(C)=O)c1ccccc1	nt	nt	nt	i	nt	nt
Clc1ccc(-n2ncc3c(NCCN4CCOCC4)ncnc32)cc1	i	i	i	i	nt	i
CCCn1nc([N+](=O)[O-])c(C(C#N)c2nc3ccccc3o2)c(Cl)c1=O (stereo not given)	nt	i	99	nt	nt	nt
COCCn1c(C)cc(C(=O)COC(=O)C23CC4CC(CC(O)(C4)C2)C3)c1C	i	i	i	i	i	77.2
